Data: ChEMBL document CHEMBL1132135, “Potent, orally absorbed glucagon receptor antagonists” (Bioorg Med Chem Lett, 1999)

How the values were obtained:
Glucagon receptor [1] = biological target: T1, Glucagon receptor (Homo sapiens, UniProt P47871); test: biochemical; type: cell-based, CHO
Glucagon receptor [2] = biological target: T2, Glucagon receptor (Mus musculus, UniProt Q61606); test: Binding affinity towards glucagon receptor determined by reduction in binding of 125 I-glucagon to the murine glucagon receptor (mGLUR) expressed on CHO cells in presence of Mg+2; type: cell-based
In short: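 Mg2+ added at 5 mM, a physiological level, to the binding medium. IC50 reported in µM, with the number of determinations noted; where no IC50 was reached, percent inhibition is given at a single tested concentration.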

Glucagon receptor [3] = biological target: T1, Glucagon receptor; test: Binding affinity towards glucagon receptor determined by reduction in binding of [125I]glucagon to the human glucagon receptor (GGR) expressed on CHO cells in presence of Mg+2; type: cell-based
In short: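 Radioligand binding to the glucagon receptor was run with 5 mM Mg2+ added, described as a physiological concentration.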

[4] = biological target: Mitogen-activated protein kinase 14 (Homo sapiens, UniProt Q16539); test: Inhibitory activity against p38-alpha kinase
[5] = Concentration in plasma (systemic) following oral dose in mouse at 24 hr; type: ADME, organism-based
In short: (§1)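 Oral gavage in CD1 mice at 50 mg/kg, vehicle 5% PEG-400/5% Tween-80/90% water, 10 mL/kg. At each time point mice were CO2-anesthetized and bled by cardiac puncture at sacrifice. Samples were heparinized, kept at 0 °C for up to 2 h, then centrifuged to plasma. Plasma proteins were precipitated with acetonitrile and analyzed by HPLC.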

[6] = Concentration in plasma (systemic) following oral dose in rats at 2 hr; type: ADME, organism-based; details: rat
In short: (§2)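 Fasted male Sprague-Dawley rats (300-400 g) were gavaged at 3.0 mg/kg, using a 0.3 mg/mL solution in 5% PEG-400/5% Tween-80/90% water at 10 mL/kg. At each time point animals were CO2-anesthetized. Portal vein blood was drawn first, then cardiac puncture at sacrifice. Samples were heparinized, held at 0 °C for up to 2 h, then centrifuged. Plasma proteins were precipitated with acetonitrile and analyzed by LC/MS/MS.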

[7] = Concentration in plasma (systemic) following oral dose in rats at 0.25 hr; type: ADME, organism-based; details: rat
In short: as §2

[8] = Concentration in plasma (portal) following oral dose in rats at 0.25 hr; type: ADME, organism-based; details: rat
In short: as §2

Glucagon receptor [9] = biological target: T2, Glucagon receptor; test: Binding affinity towards glucagon receptor determined by reduction in binding of [125I]glucagon to the murine glucagon receptor (GGR) expressed on CHO cells in absence of Mg+2; type: cell-based
[10] = Concentration in plasma (systemic) following oral dose in rats at 1 hr; type: ADME, organism-based; details: rat
In short: as §2

[11] = Concentration in plasma (systemic) following oral dose in mouse at 1 hr; type: ADME, organism-based
In short: as §1

[12] = Concentration in plasma (systemic) following oral dose in mouse at 2 hr; type: ADME, organism-based
In short: as §1

[13] = Concentration in plasma (portal) following oral dose in rats at 2 hr; type: ADME, organism-based; details: rat
In short: as §2

[14] = Concentration in plasma (systemic) following oral dose in mouse at 6 hr; type: ADME, organism-based
In short: as §1

[15] = Concentration in plasma (systemic) following oral dose in mouse at 0.25 hr; type: ADME, organism-based
In short: as §1

[16] = Concentration in plasma (portal) following oral dose in rats at 1 hr; type: ADME, organism-based; details: rat
In short: as §2

[17] = Concentration in plasma (systemic) following oral dose in mouse at 4 hr; type: ADME, organism-based
In short: as §1

[18] = Selectivity ratio between the binding value of human glucagon receptor (GGR) with Mg+2 and the value of p38 kinase
[19] = biological target: Glucagon receptor (Mus musculus) (UniProt Q61606); test: Binding affinity towards glucagon receptor determined by reduction in binding of 125 I-glucagon to the murine glucagon receptor (mGLUR) expressed on CHO cells in presence of Mg+2 at 1 uM; type: cell-based
Glucagon receptor [20] = biological target: T2, Glucagon receptor; test: Binding affinity towards glucagon receptor determined by reduction in binding of 125 I-glucagon to the murine glucagon receptor (mGLUR) expressed on CHO cells in absence of Mg; type: cell-based

T1 sequence (P47871 whole entry): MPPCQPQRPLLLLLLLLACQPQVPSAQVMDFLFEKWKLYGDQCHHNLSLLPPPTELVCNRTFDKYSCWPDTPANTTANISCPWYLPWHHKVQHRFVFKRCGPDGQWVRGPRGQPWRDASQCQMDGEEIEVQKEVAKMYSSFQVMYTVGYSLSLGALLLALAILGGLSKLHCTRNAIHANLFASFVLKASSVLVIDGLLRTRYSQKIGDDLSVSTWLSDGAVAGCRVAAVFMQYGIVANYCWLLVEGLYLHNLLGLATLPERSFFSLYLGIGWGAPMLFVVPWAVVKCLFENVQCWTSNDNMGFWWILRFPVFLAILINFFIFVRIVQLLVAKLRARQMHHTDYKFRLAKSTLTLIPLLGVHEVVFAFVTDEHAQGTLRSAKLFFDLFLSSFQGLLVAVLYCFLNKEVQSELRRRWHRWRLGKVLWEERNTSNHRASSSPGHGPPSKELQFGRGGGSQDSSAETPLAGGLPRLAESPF
T2 sequence (Q61606 whole entry): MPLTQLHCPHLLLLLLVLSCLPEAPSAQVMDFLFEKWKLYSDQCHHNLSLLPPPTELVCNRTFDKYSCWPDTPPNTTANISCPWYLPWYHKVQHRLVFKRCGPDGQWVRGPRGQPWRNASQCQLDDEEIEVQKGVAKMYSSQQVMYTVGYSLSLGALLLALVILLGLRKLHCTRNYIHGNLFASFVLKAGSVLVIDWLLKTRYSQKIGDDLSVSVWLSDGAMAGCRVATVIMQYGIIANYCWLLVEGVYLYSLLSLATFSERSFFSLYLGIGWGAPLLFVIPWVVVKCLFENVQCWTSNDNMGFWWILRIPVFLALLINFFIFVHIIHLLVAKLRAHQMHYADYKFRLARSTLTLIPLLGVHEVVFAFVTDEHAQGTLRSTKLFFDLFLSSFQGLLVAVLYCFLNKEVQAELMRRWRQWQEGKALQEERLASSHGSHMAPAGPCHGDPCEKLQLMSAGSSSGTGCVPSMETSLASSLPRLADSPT
Sequence of Mitogen-activated protein kinase 14 (Q16539 whole entry): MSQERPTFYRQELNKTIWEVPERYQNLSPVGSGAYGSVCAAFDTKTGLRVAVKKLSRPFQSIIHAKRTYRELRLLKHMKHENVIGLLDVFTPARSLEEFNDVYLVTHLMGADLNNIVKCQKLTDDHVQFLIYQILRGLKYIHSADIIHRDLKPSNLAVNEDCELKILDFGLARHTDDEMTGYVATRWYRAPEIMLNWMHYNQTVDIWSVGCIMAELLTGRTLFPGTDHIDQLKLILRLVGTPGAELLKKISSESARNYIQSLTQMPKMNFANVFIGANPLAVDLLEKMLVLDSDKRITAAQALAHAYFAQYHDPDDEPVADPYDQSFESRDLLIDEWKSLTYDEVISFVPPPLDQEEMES
Sequence of Glucagon receptor (Mus musculus) (Q61606 whole entry): as the sequence (Q61606 whole entry) above

| IC50 (Glucagon receptor [1]) | IC50 (Glucagon receptor [2]) | IC50 (Glucagon receptor [3]) | IC50 [4] | concentration at 24 h [5] | concentration at 2 h [6] | concentration at 0.25 h [7] | concentration at 0.25 h [8] | IC50 (Glucagon receptor [9]) | concentration at 1 h [10] | concentration at 1 h [11] | concentration at 2 h [12] | concentration at 2 h [13] | concentration at 6 h [14] | concentration at 0.25 h [15] | concentration at 1 h [16] | concentration at 4 h [17] | Ratio [18] | inhibition [19] | IC50 (Glucagon receptor [20]) | Compound |
| --- | --- | --- | --- | --- | --- | --- | --- | --- | --- | --- | --- | --- | --- | --- | --- | --- | --- | --- | --- | --- |
| 7 nM | 250 nM | 170 nM | 1440 nM | 700 nM | 840 nM | 9 nM | 25 nM | 37 nM | 590 nM | 15200 nM | 11700 nM | 1400 nM | 13100 nM | 1700 nM | 1240 nM | 16500 nM | 0.12 | – | – | CCCOc1ccc(Br)cc1-c1cc(-c2ccc(Cl)cc2)[nH]c1-c1ccncc1 |
| 150 nM | – | 1700 nM | 80 nM | – | – | – | – | – | – | – | – | – | – | – | – | – | 21.2 | 48% | 230 nM | Clc1ccc(-c2cc(-c3cccc(Br)c3)c(-c3ccncc3)[nH]2)cc1 |
